# Measured values taken from paper PMC9305210 (British Journal of Clinical Pharmacology, 2022).
# What was measured:
# Urine pharmacokinetics = assay type: in vivo, human; details: for Ae t, mean (CV%) / f e, mean (CV%): urine
# 24HC levels in the brain = details: single oral administration in mice; cited from earlier work
# [1] = test system: plasma 24S‐hydroxycholesterol (24HC); assay: Pharmacodynamics: time‐matched percentage change from baseline in plasma 24HC; assay type: in vivo, human
# Summary of the method: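 Healthy adults (18-55 y, BMI 18-30 kg/m2), 6 active:2 placebo, double-blind; oral solution QD or BID after ≥8 h fast. 24HC by LC-MS/MS, validated 2.00-100 ng/mL. Time-matched % change from baseline; AUEC24/E24 for QD, AUEC12/E12 for BID.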
# Safety and tolerability = assay type: in vivo, human; details: n = 6
# Summary of the method: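 Randomized, double-blind, placebo-controlled; cohorts of 8 (6:2) healthy adults given oral solution daily for a planned 14 days after ≥8 h fast, confined on site days −3 to 15 plus 1 follow-up day. Monitoring covered AEs, physical examination, BMI, vital signs, ECG and clinical laboratory tests. Subjects with ≥1 treatment-emergent AE counted across all subjects receiving at least one dose.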
# [2] = day 14, 400 mg dose (range 100‐400 mg QD)
compound,measurement,setting,value
"O=C(c1cccnc1-c1ccncc1)N1CCC(O)(Cc2ccccc2)CC1 [Soticlestat, soticlestat]",renal excretion / renal elimination,Urine pharmacokinetics; all doses,negligible
same,"Ae t, mean (CV%)","Urine pharmacokinetics; Ae τ = Ae 12, soticlestat 300 mg BID oral solution, day 1",0.490 (75.9) mg
same,"Ae t, mean (CV%)","Urine pharmacokinetics; Ae τ = Ae 24, soticlestat 100 mg QD oral solution, day 1",0.0900 (25.6) mg
same,"Ae t, mean (CV%)","Urine pharmacokinetics; Ae τ = Ae 24, soticlestat 100 mg QD oral solution, day 14",0.0800 (30.0) mg
same,"Ae t, mean (CV%)","Urine pharmacokinetics; Ae τ = Ae 24, soticlestat 300 mg QD oral solution, day 1",0.660 (84.3) mg
same,"Ae t, mean (CV%)","Urine pharmacokinetics; Ae τ = Ae 24, soticlestat 300 mg QD oral solution, day 14",0.56 (83.4) mg
same,"Ae t, mean (CV%)","Urine pharmacokinetics; Ae τ = Ae 24, soticlestat 400 mg QD oral solution, day 1",0.920 (47.7) mg
same,"Ae t, mean (CV%)","Urine pharmacokinetics; Ae τ = Ae 24, soticlestat 400 mg QD oral solution, day 14",1.01 (31.9) mg
same,"Ae t, mean (CV%)","Urine pharmacokinetics; Ae τ = Ae 24, soticlestat 600 mg QD oral solution, day 1",1.440 (74.4) mg
same,"f e, mean (CV%)","Urine pharmacokinetics; soticlestat 100 mg QD oral solution, day 1",0.0900 (25.6) %
same,"f e, mean (CV%)","Urine pharmacokinetics; soticlestat 100 mg QD oral solution, day 14",0.0800 (30.0) %
same,"f e, mean (CV%)","Urine pharmacokinetics; soticlestat 300 mg BID oral solution, day 1",0.160 (75.9) %
same,"f e, mean (CV%)","Urine pharmacokinetics; soticlestat 300 mg QD oral solution, day 1",0.220 (84.3) %
same,"f e, mean (CV%)","Urine pharmacokinetics; soticlestat 300 mg QD oral solution, day 14",0.190 (83.4) %
same,"f e, mean (CV%)","Urine pharmacokinetics; soticlestat 400 mg QD oral solution, day 1",0.230 (47.7) %
same,"f e, mean (CV%)","Urine pharmacokinetics; soticlestat 400 mg QD oral solution, day 14",0.250 (31.9) %
same,"f e, mean (CV%)","Urine pharmacokinetics; soticlestat 600 mg QD oral solution, day 1",0.240 (74.4) %
same,24HC levels in the brain,24HC levels in the brain,dose‐dependent reduction in 24HC levels in the brain
same,"24HC AUECτ, mean (CV%), percentage change from baseline (day −1)","[1]; AUECτ = AUEC12, 300 mg BID, day 1",−6.90 (−75.9) %
same,"24HC AUECτ, mean (CV%), percentage change from baseline (day −1)","[1]; AUECτ = AUEC24, 100 mg QD, day 1",−8.15 (−45.4) %
same,"24HC AUECτ, mean (CV%), percentage change from baseline (day −1)","[1]; AUECτ = AUEC24, 100 mg QD, day 14",−46.8 (−9.2) %
same,"24HC AUECτ, mean (CV%), percentage change from baseline (day −1)","[1]; AUECτ = AUEC24, 300 mg QD, day 1",−12.7 (−36.5) %
same,"24HC AUECτ, mean (CV%), percentage change from baseline (day −1)","[1]; AUECτ = AUEC24, 300 mg QD, day 14",−61.9 (−17.0) %
same,"24HC AUECτ, mean (CV%), percentage change from baseline (day −1)","[1]; AUECτ = AUEC24, 400 mg QD, day 1",−11.7 (−34.5) %
same,"24HC AUECτ, mean (CV%), percentage change from baseline (day −1)","[1]; AUECτ = AUEC24, 400 mg QD, day 14",−62.7 (−7.3) %
same,"24HC AUECτ, mean (CV%), percentage change from baseline (day −1)","[1]; AUECτ = AUEC24, 600 mg QD, day 1",−14.0 (−27.9) %
same,"24HC E t, mean (CV%), percentage change from baseline (day −1)","[1]; E t = E 12, 300 mg BID, day 1",−10.5 (−63.8) %
same,"24HC E t, mean (CV%), percentage change from baseline (day −1)","[1]; E t = E 24, 100 mg QD, day 1",−20.9 (−49.0) %
same,"24HC E t, mean (CV%), percentage change from baseline (day −1)","[1]; E t = E 24, 100 mg QD, day 14",−49.1 (−11.9) %
same,"24HC E t, mean (CV%), percentage change from baseline (day −1)","[1]; E t = E 24, 300 mg QD, day 1",−22.4 (−19.5) %
same,"24HC E t, mean (CV%), percentage change from baseline (day −1)","[1]; E t = E 24, 300 mg QD, day 14",−63.8 (−19.3) %
same,"24HC E t, mean (CV%), percentage change from baseline (day −1)","[1]; E t = E 24, 400 mg QD, day 1",−28.4 (−28.1) %
same,"24HC E t, mean (CV%), percentage change from baseline (day −1)","[1]; E t = E 24, 400 mg QD, day 14",−65.6 (−6.0) %
same,"24HC E t, mean (CV%), percentage change from baseline (day −1)","[1]; E t = E 24, 600 mg QD, day 1",−30.6 (−41.0) %
same,maximum decrease from baseline in 24HC AUEC24,[1]; [2],62.66%
same,maximum decrease from baseline in 24HC E24,[1]; [2],65.59%
same,Number of subjects (%) with SAEs,Safety and tolerability; 100 mg QD,0
same,Number of subjects (%) with TEAEs,Safety and tolerability; 100 mg QD,0
same,Number of subjects (%) with TEAEs: Leading to discontinuation,Safety and tolerability; 100 mg QD,0
same,Number of subjects (%) with TEAEs: Mild,Safety and tolerability; 100 mg QD,0
same,Number of subjects (%) with TEAEs: Moderate,Safety and tolerability; 100 mg QD,0
same,Number of subjects (%) with TEAEs: Not related,Safety and tolerability; 100 mg QD,0
same,Number of subjects (%) with TEAEs: Related,Safety and tolerability; 100 mg QD,0
same,Number of subjects (%) with TEAEs: Severe,Safety and tolerability; 100 mg QD,0
same,Number of subjects (%): Deaths,Safety and tolerability; 100 mg QD,0
same,Number of subjects (%) with SAEs,Safety and tolerability; 300 mg BID,0
same,Number of subjects (%) with TEAEs,Safety and tolerability; 300 mg BID,5 (83.3)
same,Number of subjects (%) with TEAEs: Leading to discontinuation,Safety and tolerability; 300 mg BID,1 (16.7)
same,Number of subjects (%) with TEAEs: Mild,Safety and tolerability; 300 mg BID,5 (83.3)
same,Number of subjects (%) with TEAEs: Moderate,Safety and tolerability; 300 mg BID,0
same,Number of subjects (%) with TEAEs: Not related,Safety and tolerability; 300 mg BID,0
same,Number of subjects (%) with TEAEs: Related,Safety and tolerability; 300 mg BID,5 (83.3)
same,Number of subjects (%) with TEAEs: Severe,Safety and tolerability; 300 mg BID,0
same,Number of subjects (%): Deaths,Safety and tolerability; 300 mg BID,0
same,Number of subjects (%) with SAEs,Safety and tolerability; 300 mg QD,0
same,Number of subjects (%) with TEAEs,Safety and tolerability; 300 mg QD,1 (16.7)
same,Number of subjects (%) with TEAEs: Leading to discontinuation,Safety and tolerability; 300 mg QD,0
same,Number of subjects (%) with TEAEs: Mild,Safety and tolerability; 300 mg QD,1 (16.7)
same,Number of subjects (%) with TEAEs: Moderate,Safety and tolerability; 300 mg QD,0
same,Number of subjects (%) with TEAEs: Not related,Safety and tolerability; 300 mg QD,0
same,Number of subjects (%) with TEAEs: Related,Safety and tolerability; 300 mg QD,1 (16.7)
same,Number of subjects (%) with TEAEs: Severe,Safety and tolerability; 300 mg QD,0
same,Number of subjects (%): Deaths,Safety and tolerability; 300 mg QD,0
same,Number of subjects (%) with SAEs,Safety and tolerability; 400 mg QD,0
same,Number of subjects (%) with TEAEs,Safety and tolerability; 400 mg QD,5 (83.3)
same,Number of subjects (%) with TEAEs: Leading to discontinuation,Safety and tolerability; 400 mg QD,0
same,Number of subjects (%) with TEAEs: Mild,Safety and tolerability; 400 mg QD,4 (66.7)
same,Number of subjects (%) with TEAEs: Moderate,Safety and tolerability; 400 mg QD,1 (16.7)
